6 molecules from ChEMBL document CHEMBL5252516, “Linker Modification Strategies To Control the Prostate-Specific Membrane Antigen (PSMA)-Targeting and Pharmacokinetic Properties of DOTA-Conjugated PSMA Inhibitors” (J Med Chem, 2016) can be followed below.

Data set [1] can be described thus: Drug uptake in iv dosed BALB/c athymic nude mouse tumor xenografted with human LNCaP cells treated with 68Ga-labeled compound measured upto 120 mins by microPET imaging analysis. Particulars: in vivo, 2 h; call rule not given here. The data set is classed as ADME, organism-based. The gist of the method: (§1)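 Male BALB/c nu/nu mice, 6–8 weeks old, with subcutaneous LNCaP xenografts (6 × 10^6 cells in 50% Matrigel, right trunk) of about 1 cm. Tail-vein injection of 68Ga-labelled compound (~30 MBq, 0.5 nmol) under sevoflurane. Dynamic µPET: 60 min emission scan, then 100–120 min scan. SUVmean for tumor, muscle and kidney at 1 h; tumor/muscle ratio. One animal per compound.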

Data set [2] is described as follows: Retention time of the compound by HPLC. It counts as physicochemical.
Data set [3] is described as follows: Ratio of drug uptake in tumor to muscle in iv dosed BALB/c athymic nude mouse xenografted with human LNCaP cells treated with 68Ga-labeled compound measured after 1 hr by microPET imaging analysis. It counts as ADME, organism-based. The following applies: in vivo. The essentials:
as §1

Data set [4] can be described thus: Drug uptake in iv dosed BALB/c athymic nude mouse tumor xenografted with human LNCaP cells treated with 68Ga-labeled compound measured after 1 hr by microPET imaging analysis. The data set is classed as ADME, organism-based. Particulars: in vivo. The gist of the method: as §1
The nature of data set [5]: Binding affinity to human serum protein after 1 hr by gel filtration method. It counts as ADME. A general note: In gel filtration, larger molecules generally elute earlier.
Data set [6] is described as follows: Drug uptake in iv dosed BALB/c athymic nude mouse kidney xenografted with human LNCaP cells treated with 68Ga-labeled compound measured after 1 hr by microPET imaging analysis. It counts as ADME, organism-based. Particulars: in vivo. The essentials: as §1
(A xenograft is tissue or cells of one species grown in another, often human tumour cells in immunodeficient mice.)

The nature of data set [7]: Drug uptake in iv dosed BALB/c athymic nude mouse muscle xenografted with human LNCaP cells treated with 68Ga-labeled compound measured after 1 hr by microPET imaging analysis. It counts as ADME, organism-based. The following applies: in vivo. The essentials: as §1
For data set [8], the target named is T1, Glutamate carboxypeptidase 2 (Homo sapiens, UniProt Q04609). The data set is described as follows: Inhibition of PSMA in human LNCaP cells assessed as cell surface binding per 10^6 cells using 177Lu-labeled compound after 45 mins by gamma counting analysis. It counts as cell-based. The gist of the method: (§2)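 LNCaP cells (10^5/well) seeded on poly-L-lysine 24 h before. Incubated 45 min at 37 °C with 32 nM 177Lu-labelled compound (25 GBq/µmol) in Opti-MEM, with or without 500 µM 2-PMPA as blocker. Four ice-cold PBS washes, surface fraction stripped with 50 mM glycine pH 2.8, internalized fraction released by 0.3 M NaOH lysis. Both fractions gamma-counted, specific values given as %IA/10^6 cells. Triplicate.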
Target sequence in this assay (Q04609 whole entry, looked up): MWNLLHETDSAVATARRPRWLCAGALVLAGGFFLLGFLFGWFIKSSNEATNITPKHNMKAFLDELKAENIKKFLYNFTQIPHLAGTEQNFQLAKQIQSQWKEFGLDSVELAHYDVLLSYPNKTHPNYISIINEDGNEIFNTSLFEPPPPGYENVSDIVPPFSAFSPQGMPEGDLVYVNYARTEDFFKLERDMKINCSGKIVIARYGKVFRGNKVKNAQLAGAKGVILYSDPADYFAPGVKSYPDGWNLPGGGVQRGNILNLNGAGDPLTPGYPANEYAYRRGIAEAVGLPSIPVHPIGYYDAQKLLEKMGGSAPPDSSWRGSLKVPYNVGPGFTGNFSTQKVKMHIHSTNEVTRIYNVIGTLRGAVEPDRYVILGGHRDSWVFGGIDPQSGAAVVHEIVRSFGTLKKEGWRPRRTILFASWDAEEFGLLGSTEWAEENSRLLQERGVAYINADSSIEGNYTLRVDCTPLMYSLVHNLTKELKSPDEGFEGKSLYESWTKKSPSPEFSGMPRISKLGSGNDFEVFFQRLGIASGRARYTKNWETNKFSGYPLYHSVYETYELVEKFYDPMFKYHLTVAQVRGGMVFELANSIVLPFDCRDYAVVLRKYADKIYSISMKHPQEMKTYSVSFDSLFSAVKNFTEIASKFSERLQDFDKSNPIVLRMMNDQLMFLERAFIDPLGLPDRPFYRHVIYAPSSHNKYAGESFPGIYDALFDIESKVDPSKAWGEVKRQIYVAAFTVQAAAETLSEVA

A short description of data set [9]: Distribution coefficient, logD of the compound at pH 7.4 in n-octanol/0.1 M HEPES by shake flask method. It counts as physicochemical. The gist of the method: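 Radiolabelled compound shaken to equilibrium in n-octanol / 0.1 M HEPES pH 7.4. Aliquots of both phases gamma-counted and logD calculated from the phase ratio. Mean ± SD.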
Data set [10] addresses T1, Glutamate carboxypeptidase 2. The data set is described as follows: Inhibition of PSMA in human LNCaP cells assessed as specific internalization per 10^6 cells using 177Lu-labeled compound after 45 mins by gamma counting analysis. It counts as cell-based. The gist of the method:
as §2
Target sequence in this assay (Q04609 whole entry, looked up): as above

Data set [11] shares this target. The data set is described as follows: Binding affinity to PSMA in human LNCaP cells after 45 mins in presence of 68Ga-labeled PSMA-10 by gamma counting assay. The data set is classed as cell-based.
Target sequence in this assay (Q04609 whole entry): as the sequence (Q04609 whole entry, looked up) above

Usually logD stands for the decadic logarithm of the distribution of all forms, ionised or not, between an organic phase and buffer at a given pH. A low value points to lower lipophilicity. The Ki is the equilibrium dissociation constant of an inhibitor or competing ligand from its target. In the case of `O=C(O)CC[C@H](NC(=O)N[C@@H](CCCCNC(=O)[C@H](Cc1ccc2ccccc2c1)NC(=O)c1ccc(CNC(=O)CN2CCN(CC(=O)O)CCN(CC(=O)O)CCN(CC(=O)O)CC2)cc1)C(=O)O)C(=O)O`, in [1], the Drug uptake result was “Active”. This molecule displayed a Retention_time in data set [2] of 2.32 min. The Ratio in data set [3] was found to be 5.2. For the same molecule, the SUV in data set [4] is given as 0.52; in data set [6] it was 3.63; in data set [7] it was 0.1. Moreover, in [5], the PB entry was “Not Active”. The specific cell surface binding (% of applied activity per 10^6 cells) in [8] came out at 16.8%. In data set [9], this molecule displayed a log distribution coefficient (logD) of -2.1. Moreover, the specific internalization (% of added activity per 10^6 cells) in data set [10] came to 7.17%. In addition, the Ki in data set [11] is 0.00181 µM.
In the case of `O=C(O)CC[C@H](NC(=O)N[C@@H](CCCCNC(=O)c1ccc(CNC(=O)c2ccc(CNC(=O)c3ccc(CNC(=O)CN4CCN(CC(=O)O)CCN(CC(=O)O)CCN(CC(=O)O)CC4)cc3)cc2)cc1)C(=O)O)C(=O)O`, in data set [1], the Drug uptake result was “Active”. The same molecule registered a Retention_time in [2] of 1.95 min. For the same molecule, the Ratio in data set [3] amounted to 5.4. Moreover, the SUV was determined as 0.58 in [4], 4.16 in [6] and 0.11 in data set [7]. Also, the PB result in data set [5] was “Not Active”. The specific cell surface binding (% of applied activity per 10^6 cells) in data set [8] came to 21.4%. In data set [9], this molecule came in with a logD of -2.06. In addition, the specific internalization (% of added activity per 10^6 cells) in [10] was 12.5%. The Ki in [11] worked out at 0.00053 µM.
For `O=C(O)CC[C@H](NC(=O)N[C@@H](CCCCNC(=O)[C@H]1CC[C@H](CNC(=O)[C@H]2CC[C@H](CNC(=O)CN3CCN(CC(=O)O)CCN(CC(=O)O)CCN(CC(=O)O)CC3)CC2)CC1)C(=O)O)C(=O)O`, the Drug uptake entry in data set [1] is reported as “Not Active”. Also, the Retention_time in data set [2] is 2.08 min. The Ratio in data set [3] is listed as 2.3. The SUV is recorded as 0.3 in data set [4], 4.29 in data set [6] and 0.13 in [7]. In addition, the PB result in [5] is recorded as “Not Active”. The specific cell surface binding (% of applied activity per 10^6 cells) in data set [8] was found to be 3.88%. For the same molecule, the logD in data set [9] was -1.12. The specific internalization (% of added activity per 10^6 cells) in data set [10] worked out at 1.43%. Also, the inhibition constant Ki in data set [11] amounted to 0.021 µM.
Consider `O=C(O)CC[C@H](NC(=O)N[C@@H](CCCCNC(=O)[C@H]1CC[C@H](CNC(=O)c2ccc(CNC(=O)CN3CCN(CC(=O)O)CCN(CC(=O)O)CCN(CC(=O)O)CC3)cc2)CC1)C(=O)O)C(=O)O`, for which the Drug uptake entry in data set [1] was “Not Active”. In data set [2], this molecule registered a Retention_time of 2.07 min. For the same molecule, in data set [3], the Ratio was 3.9. The SUV in data set [4] was determined as 0.54; in data set [6], 8.1; in [7], 0.14. Further, the PB result in data set [5] is recorded as “Not Active”. In data set [8], the specific cell surface binding (% of applied activity per 10^6 cells) is 4.49%. The molecule also registered a logD in [9] of -1.43. Besides, the specific internalization (% of added activity per 10^6 cells) in data set [10] was found to be 2.7%. Moreover, the Ki in data set [11] worked out at 0.0247 µM.
Take `O=C(O)CC[C@H](NC(=O)N[C@@H](CCCCNC(=O)[C@H](Cc1ccc2ccccc2c1)NC(=O)[C@H]1CC[C@H](CNC(=O)CN2CCN(CC(=O)O)CCN(CC(=O)O)CCN(CC(=O)O)CC2)CC1)C(=O)O)C(=O)O` [VIPIVOTIDE TETRAXETAN]: in [1], the Drug uptake result is reported as “Active”. The molecule further showed a Retention_time in [2] of 2.63 min. In addition, the values for the SUV in [4], in data set [6] and in data set [7] were 0.59, 2.87 and 0.07, respectively. For the same molecule, in [5], the PB result is reported as “Not Active”. Further, in [8], the specific cell surface binding (% of applied activity per 10^6 cells) was 11.4%. Further, the logD in data set [9] was -2. In addition, the specific internalization (% of added activity per 10^6 cells) in data set [10] stood at 16.2%.
With `O=C(O)CC[C@H](NC(=O)N[C@@H](CCCCNC(=O)CCCCCNC(=O)c1ccc(CNC(=O)CN2CCN(CC(=O)O)CCN(CC(=O)O)CCN(CC(=O)O)CC2)cc1)C(=O)O)C(=O)O`, the Drug uptake entry in data set [1] is given as “Not Active”. In data set [2], this molecule gave a Retention_time of 1.74 min. In addition, the Ratio in data set [3] is reported as 3.8. For the same molecule, the SUV in data set [4] worked out at 0.3; in data set [6] it was 4.7; in data set [7] it was 0.08. In [5], the PB entry was “Not Active”. For the same molecule, the specific cell surface binding (% of applied activity per 10^6 cells) in data set [8] was determined as 17.7%. The molecule also gave a logD in [9] of -1.92. Also, the specific internalization (% of added activity per 10^6 cells) in [10] was found to be 2.11%. For the same molecule, the Ki in [11] was found to be 0.0153 µM.
